Test results reported in ChEMBL document CHEMBL2150909, “Imidazo[1,2-a]pyridines: orally active positive allosteric modulators of the metabotropic glutamate 2 receptor” (J Med Chem, 2012).
Values belong to the compound of their own block, whether it stands above or below them.

Tests used:
[1] = molecular target: T1, Metabotropic glutamate receptor 2 (Homo sapiens, UniProt Q14416); assay: Agonist activity at human mGlu 2 expressed in CHO cells by PAM assay relative to glutamate; assay type: functional, cell-based
How it was run: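 The assay measured [35S]GTPγS binding to membranes from CHO cells expressing human mGluR2. Cells were butyrate-stimulated (5 mM, 24 h) before membranes were prepared. Membranes were preincubated for 30 min at 30 °C in HEPES pH 7.4 buffer (NaCl, MgCl2, 50 μM GDP) with compound (0.3 nM–50 μM, 11 concentrations) plus EC25 glutamate. [35S]GTPγS (0.1 nM final) was then added for 30 min at 30 °C. Bound label was collected by filtration and counted. Runs were done at least in triplicate with duplicate points, and a four-parameter logistic fit gave the values.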
Target sequence in this assay (Q14416 19-872 limits assumed): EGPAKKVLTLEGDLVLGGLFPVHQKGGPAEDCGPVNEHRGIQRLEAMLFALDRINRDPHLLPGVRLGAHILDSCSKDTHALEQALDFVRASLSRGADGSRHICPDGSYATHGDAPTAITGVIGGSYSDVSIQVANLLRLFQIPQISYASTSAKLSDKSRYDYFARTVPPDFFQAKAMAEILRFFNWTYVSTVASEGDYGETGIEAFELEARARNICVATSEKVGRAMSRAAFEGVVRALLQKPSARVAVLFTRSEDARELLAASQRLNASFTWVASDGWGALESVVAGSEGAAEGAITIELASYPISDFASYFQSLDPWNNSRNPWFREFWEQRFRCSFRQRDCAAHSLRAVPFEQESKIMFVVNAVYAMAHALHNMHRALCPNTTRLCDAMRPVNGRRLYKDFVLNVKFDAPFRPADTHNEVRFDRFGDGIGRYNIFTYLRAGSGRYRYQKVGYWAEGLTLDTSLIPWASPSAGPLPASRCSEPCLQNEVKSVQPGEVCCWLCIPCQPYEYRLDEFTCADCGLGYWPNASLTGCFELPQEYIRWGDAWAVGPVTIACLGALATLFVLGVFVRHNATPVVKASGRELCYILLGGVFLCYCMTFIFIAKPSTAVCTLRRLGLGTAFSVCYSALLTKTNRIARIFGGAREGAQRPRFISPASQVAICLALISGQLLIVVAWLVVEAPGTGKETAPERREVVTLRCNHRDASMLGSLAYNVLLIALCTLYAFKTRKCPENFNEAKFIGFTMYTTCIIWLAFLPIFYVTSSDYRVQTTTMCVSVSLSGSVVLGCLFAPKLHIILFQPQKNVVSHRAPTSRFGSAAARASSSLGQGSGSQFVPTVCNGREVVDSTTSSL

[2] = Metabolic stability of human liver microsomes assessed as compound metabolized at 5 uM after 15 mins; assay type: ADME, Microsome; settings: read-out: Drug metabolism
How it was run: (§1)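 Test compound at 5 μM incubated 15 min with rat or human liver microsomes; read-out is percent of compound metabolized.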

[3] = Metabolic stability of Sprague-Dawley rat liver microsomes assessed as compound metabolized at 5 uM after 15 mins; assay type: ADME, Microsome; settings: read-out: Drug metabolism; how it was run: as §1
[4] = molecular target: T1, Metabotropic glutamate receptor 2; assay: Agonist activity at human mGlu 2 expressed in CHO cells assessed as [35S]GTPgammaS binding by liquid scintillation analysis; assay type: functional, cell-based
How it was run: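 Membranes from butyrate-stimulated (5 mM, 24 h) CHO cells expressing human mGlu2. Preincubated 30 min at 30 °C in HEPES pH 7.4 with NaCl, MgCl2, 50 μM GDP and saponin; modulator 0.3 nM–50 μM, no added glutamate. [35S]GTPγS 0.1 nM final, 30 min at 30 °C, filtered, scintillation counted. Nonspecific binding defined with cold GTP; 11 concentrations in duplicate, ≥3 curves.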
Target sequence in this assay (Q14416 whole entry): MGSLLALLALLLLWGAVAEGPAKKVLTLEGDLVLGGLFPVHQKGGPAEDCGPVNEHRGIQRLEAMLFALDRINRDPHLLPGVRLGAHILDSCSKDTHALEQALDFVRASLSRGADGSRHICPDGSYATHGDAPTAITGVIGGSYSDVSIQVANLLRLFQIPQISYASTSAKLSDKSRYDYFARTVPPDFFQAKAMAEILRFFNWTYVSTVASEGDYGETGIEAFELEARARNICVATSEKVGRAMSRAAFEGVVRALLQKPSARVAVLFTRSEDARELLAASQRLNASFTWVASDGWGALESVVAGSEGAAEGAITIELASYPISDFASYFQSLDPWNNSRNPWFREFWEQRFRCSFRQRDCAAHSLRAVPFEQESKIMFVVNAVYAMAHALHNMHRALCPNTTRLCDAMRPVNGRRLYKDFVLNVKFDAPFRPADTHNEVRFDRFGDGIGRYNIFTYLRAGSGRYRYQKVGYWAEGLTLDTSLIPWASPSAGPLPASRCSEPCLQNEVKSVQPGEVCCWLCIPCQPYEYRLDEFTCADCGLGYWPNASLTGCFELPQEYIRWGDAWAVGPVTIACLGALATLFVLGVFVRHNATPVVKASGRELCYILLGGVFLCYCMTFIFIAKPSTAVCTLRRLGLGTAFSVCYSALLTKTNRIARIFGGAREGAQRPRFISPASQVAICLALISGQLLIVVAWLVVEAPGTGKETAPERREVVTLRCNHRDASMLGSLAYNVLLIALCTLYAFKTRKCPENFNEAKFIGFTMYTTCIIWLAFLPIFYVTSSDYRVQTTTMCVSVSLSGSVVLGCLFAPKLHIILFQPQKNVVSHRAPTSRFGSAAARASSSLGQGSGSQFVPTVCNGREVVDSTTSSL

[5] = Plasma concentration in SPF Swiss mouse at 10 mg/kg, sc after 4 hrs; assay type: ADME, organism-based; parameters: dose 10 mg/kg, route subcutaneous
How it was run: (§2)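 Male Swiss SPF mice dosed subcutaneously at 10 mg/kg in 20% HP-β-CD, pH 4. Brain levels measured in ng/g and plasma levels in ng/mL at the stated time, with brain/plasma ratio; geometric mean of at least two runs ± SEM.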

[6] = Cmax in Sprague-Dawley rat at 10 mg/kg, po and 1.25 mg/kg, iv; assay type: ADME, organism-based; settings: in vivo
How it was run: (§3)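 Male Sprague-Dawley rats given 10 mg/kg orally and/or 1.25 mg/kg intravenously; compound formulated in 20% HP-β-CD at pH 4. Cmax, tmax, AUC0−inf, t1/2, clearance and oral bioavailability F derived from plasma levels; geometric mean of at least two runs ± SEM.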

[7] = Plasma concentration in SPF Swiss mouse at 10 mg/kg, sc after 2 hrs; assay type: ADME, organism-based; parameters: dose 10 mg/kg, route subcutaneous; how it was run: as §2
[8] = Ratio of drug level in brain to plasma of SPF Swiss mouse at 10 mg/kg, sc after 4 hrs; assay type: ADME, organism-based; parameters: dose 10 mg/kg, route subcutaneous; settings: read-out: BPR
How it was run: (§4)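 Male Swiss SPF mice, single subcutaneous dose of 10 mg/kg in 20% HP-β-CD at pH 4. Brain levels (ng/g) and plasma levels (ng/mL) measured at the stated time after dosing; brain-to-plasma ratio taken from these. Geometric mean of at least two runs ± SEM.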

[9] = Tmax in Sprague-Dawley rat at 10 mg/kg, po and 1.25 mg/kg, iv; assay type: ADME, organism-based; settings: in vivo
How it was run: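 Rat pharmacokinetics in Sprague−Dawley rats: oral 10 mg/kg and intravenous 1.25 mg/kg, formulated in 20% HP-β-CD at pH 4. Plasma profiles used for Cmax, tmax, AUC0−inf and t1/2. Reported as geometric means of at least two runs ± SEM.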

[10] = Half life in Sprague-Dawley rat at 10 mg/kg, po and 1.25 mg/kg, iv; assay type: ADME, organism-based; settings: in vivo; how it was run: as §3
[11] = Drug uptake in SPF Swiss mouse brain at 10 mg/kg, sc after 1 hr; assay type: ADME, organism-based; parameters: dose 10 mg/kg, route subcutaneous; settings: read-out: Drug uptake; how it was run: as §2
[12] = Oral bioavailability in Sprague-Dawley rat at 10 mg/kg; assay type: ADME, organism-based; settings: in vivo; how it was run: as §3
[13] = Clearance in Sprague-Dawley rat at 10 mg/kg, po and 1.25 mg/kg, iv; assay type: ADME, organism-based; settings: in vivo; how it was run: as §3
[14] = Plasma concentration in SPF Swiss mouse at 10 mg/kg, sc after 1 hr; assay type: ADME, organism-based; parameters: dose 10 mg/kg, route subcutaneous; how it was run: as §2
[15] = AUC (0 to infinity) in Sprague-Dawley rat at 10 mg/kg, po and 1.25 mg/kg, iv; assay type: ADME, organism-based; settings: plasma; how it was run: as §3
[16] = Ratio of drug level in brain to plasma of SPF Swiss mouse at 10 mg/kg, sc after 1 hr; assay type: ADME, organism-based; parameters: dose 10 mg/kg, route subcutaneous; settings: read-out: BPR; how it was run: as §4
[17] = Drug uptake in SPF Swiss mouse brain at 10 mg/kg, sc after 4 hrs; assay type: ADME, organism-based; parameters: dose 10 mg/kg, route subcutaneous; settings: read-out: Drug uptake; how it was run: as §2
[18] = Ratio of drug level in brain to plasma of SPF Swiss mouse at 10 mg/kg, sc after 2 hrs; assay type: ADME, organism-based; parameters: dose 10 mg/kg, route subcutaneous; settings: read-out: BPR; how it was run: as §4
[19] = Drug uptake in SPF Swiss mouse brain at 10 mg/kg, sc after 2 hrs; assay type: ADME, organism-based; parameters: dose 10 mg/kg, route subcutaneous; settings: read-out: Drug uptake; how it was run: as §2
[20] = Drug uptake in Sprague-Dawley rat brain at 10 mg/kg, sc after 1 hr; assay type: ADME, organism-based; parameters: dose 10 mg/kg, route subcutaneous; settings: read-out: Drug uptake
How it was run: (§5)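 Brain exposure in male Sprague-Dawley rats after a 10 mg/kg subcutaneous dose, vehicle 20% HP-β-CD at pH 4. Brain level measured in ng/g alongside plasma in ng/mL; geometric mean of at least two runs ± SEM.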

[21] = Ratio of drug level in brain to plasma of Sprague-Dawley rat at 10 mg/kg, sc after 2 hrs; assay type: ADME, organism-based; parameters: dose 10 mg/kg, route subcutaneous; settings: read-out: BPR
How it was run: (§6)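 Male Sprague−Dawley rats given 10 mg/kg subcutaneously, vehicle 20% HP-β-CD at pH 4. Plasma (ng/mL) and brain (ng/g) drug levels determined at the listed post-dose time; B/P ratio derived from them. Values are geometric means of at least two runs ± SEM.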

[22] = Drug uptake in Sprague-Dawley rat brain at 10 mg/kg, sc after 4 hrs; assay type: ADME, organism-based; parameters: dose 10 mg/kg, route subcutaneous; settings: read-out: Drug uptake; how it was run: as §5
[23] = Ratio of drug level in brain to plasma of Sprague-Dawley rat at 10 mg/kg, sc after 1 hr; assay type: ADME, organism-based; parameters: dose 10 mg/kg, route subcutaneous; settings: read-out: BPR; how it was run: as §6
[24] = Plasma concentration in Sprague-Dawley rat at 10 mg/kg, sc after 2 hrs; assay type: ADME, organism-based; parameters: dose 10 mg/kg, route subcutaneous; how it was run: as §6
[25] = Drug uptake in Sprague-Dawley rat brain at 10 mg/kg, sc after 2 hrs; assay type: ADME, organism-based; parameters: dose 10 mg/kg, route subcutaneous; settings: read-out: Drug uptake; how it was run: as §5
[26] = Plasma concentration in Sprague-Dawley rat at 10 mg/kg, sc after 1 hr; assay type: ADME, organism-based; parameters: dose 10 mg/kg, route subcutaneous; how it was run: as §6
[27] = Ratio of drug level in brain to plasma of Sprague-Dawley rat at 10 mg/kg, sc after 4 hrs; assay type: ADME, organism-based; parameters: dose 10 mg/kg, route subcutaneous; settings: brain and plasma, read-out: BPR; how it was run: as §6
[28] = Plasma concentration in Sprague-Dawley rat at 10 mg/kg, sc after 4 hrs; assay type: ADME, organism-based; parameters: dose 10 mg/kg, route subcutaneous; how it was run: as §6
[29] = AUC (0 to infinity) in Sprague-Dawley rat at 10 mg/kg, po and 2.5 mg/kg, iv; assay type: ADME, organism-based; settings: plasma
How it was run: (§7)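 Rat PK: compounds formulated in 20% HP-β-CD at pH 4 and given orally and intravenously. Values are geometric means of at least two runs ± SEM.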

[30] = Cmax in Sprague-Dawley rat at 10 mg/kg, po and 2.5 mg/kg, iv; assay type: ADME, organism-based; settings: in vivo; how it was run: as §7
[31] = Tmax in Sprague-Dawley rat at 10 mg/kg, po and 2.5 mg/kg, iv; assay type: ADME, organism-based; settings: in vivo; how it was run: as §7
[32] = Half life in Sprague-Dawley rat at 10 mg/kg, po and 2.5 mg/kg, iv; assay type: ADME, organism-based; settings: in vivo; how it was run: as §7
[33] = Clearance in Sprague-Dawley rat at 10 mg/kg, po and 2.5 mg/kg, iv; assay type: ADME, organism-based; settings: in vivo

- Emax [1]: 167%
Compound: N#Cc1c(-c2ccc(N3CCOCC3)c(Cl)c2)ccn2c(CC(F)(F)F)cnc12

- metabolised at 0.25 h, 5 µM [2]: 51%
- Emax [1]: 184%
- metabolised at 0.25 h, 5 µM [3]: 62%
- EC50 [4]: 120 nM
Compound: Cn1ccc2cc(-c3ccn4c(CC(F)(F)F)cnc4c3C#N)cc(Cl)c21

- metabolised at 0.25 h, 5 µM [2]: 35%
- Emax [1]: 277%
- metabolised at 0.25 h, 5 µM [3]: 49%
- EC50 [4]: 320 nM
Compound: N#Cc1c(-c2cc(Cl)c3[nH]ccc3c2)ccn2c(CC(F)(F)F)cnc12

- metabolised at 0.25 h, 5 µM [2]: 29%
- Emax [1]: 173%
- metabolised at 0.25 h, 5 µM [3]: 50%
- EC50 [4]: 617 nM
Compound: N#Cc1c(-c2ccc(OC3CCOCC3)c(Cl)c2)ccn2c(CC(F)(F)F)cnc12

- concentration at 4 h [5]: 114 ng/mL
- metabolised at 0.25 h, 5 µM [2]: 23%
- Cmax [6]: 274 ng/mL
- concentration at 2 h [7]: 893 ng/mL
- Kp at 4 h [8]: 1.9
- Tmax [9]: 30 min
- half-life [10]: 126 min
- concentration at 1 h [11]: 1840 ng/g
- bioavailability [12]: 27%
- clearance [13]: 56.7 mL/min/kg
- concentration at 1 h [14]: 1040 ng/mL
- AUC(0-inf) [15]: 714 ng·h/mL
- metabolised at 0.25 h, 5 µM [3]: 23%
- Kp at 1 h [16]: 1.8
- concentration at 4 h [17]: 221 ng/g
- Kp at 2 h [18]: 1.7
- concentration at 2 h [19]: 1530 ng/g
Compound: N#Cc1c(-c2ccc(Oc3ccccc3)cc2)ccn2c(CC(F)(F)F)cnc12

- concentration at 1 h [20]: 1000 ng/g
- Kp at 2 h [21]: 1
- metabolised at 0.25 h, 5 µM [2]: 16%
- concentration at 4 h [22]: 485 ng/g
- Kp at 1 h [23]: 0.5
- concentration at 2 h [24]: 1280 ng/mL
- concentration at 2 h [25]: 1220 ng/g
- concentration at 1 h [26]: 2140 ng/mL
- Kp at 4 h [27]: 0.7
- Emax [1]: 293%
- metabolised at 0.25 h, 5 µM [3]: 15%
- concentration at 4 h [28]: 708 ng/mL
- EC50 [4]: 150 nM
Compound: O[C@H]1CC[C@H](Nc2ccc(-c3ccn4c(CC(F)(F)F)cnc4c3Cl)cc2Cl)CC1

- metabolised at 0.25 h, 5 µM [2]: 19%
- Emax [1]: 200%
- metabolised at 0.25 h, 5 µM [3]: 74%
Compound: N#Cc1c(-c2cc(Cl)c3c(ccn3CC3CC3)c2)ccn2c(CC(F)(F)F)cnc12

- metabolised at 0.25 h, 5 µM [2]: 23%
- concentration at 2 h [7]: 95 ng/mL
- AUC(0-inf) [29]: 281 ng·h/mL
- concentration at 1 h [11]: 704 ng/g
- Cmax [30]: 216 ng/mL
- bioavailability [12]: 15%
- concentration at 1 h [14]: 932 ng/mL
- Emax [1]: 442%
- Tmax [31]: 30 min
- metabolised at 0.25 h, 5 µM [3]: 28%
- Kp at 1 h [16]: 0.8
- half-life [32]: 55.2 min
- clearance [33]: 83.3 mL/min/kg
- Kp at 2 h [18]: 0.5
- EC50 [4]: 501 nM
- concentration at 2 h [19]: 50 ng/g
Compound: N#Cc1c(-c2ccc3c(ccn3C3CCOCC3)c2)ccn2c(CC(F)(F)F)cnc12
